DENV2 CPE = protects cells from dengue virus 2 cytopathic effect. DENV2-infected cells, cytopathic effect rescue, plate reader. CPE inhibition, % at 9.99 µM. actives 1.7% (n = 350,000); in the data active = CPE inhibition above about 20%, passing the limit was not always enough; inconclusive = no clear call, values can overlap the other calls; tested in BHK-21 cells;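 also: 0% = median of neutral control wells and 100% = median of positive control wells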
Cneo AK release = causes C. neoformans cell lysis. adenylate kinase release luminescence, 4 h; normalised: neutral wells 0, clomiphene wells 100. lysis activity, % at 15 µM. actives 0.2% (n = 360,000). AID 651654;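 active = mean lysis activity across replicates of at least 80%, whatever share of replicates individually reach that level; inactive = mean lysis activity below 80%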
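Test system: log-phase Cryptococcus neoformans yeast cells; Quantity: yeast cell density of 5 × 10^6 cells/mL; Buffer or medium: YPD; Doses: single compound concentration per well; Timing: 4 h at 37 °C static, read 1 h later; Measured by: AK luminescence; Read-out basis: lysis from increased AK signal; Control set: Clomiphene as positive control.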
PfHsp90 set2 = growth inhibition of yeast expressing Plasmodium Hsp90; actives 0.32% (n = 310,000); AID 504621; inhibition, % at 9.4 µM; S. cerevisiae expressing PfHsp90, BacTiter-Glo ATP, 48 h; yeast lacking PDR1 and PDR3 efflux regulators;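 active = every replicate shows inhibition above about 80%, whatever the replicate mean, limit read from the data; inconclusive = mean inhibition reaches the set limit but some replicate falls short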;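 also: 0% = DMSO neutral controls and 100% = 20 µM radicicol positive controls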
S100A4 inh HTS = S100A4-myosin IIA interaction inhibition. inhibition, % at 10.7 µM. P26447. actives 0.14% (n = 360,000). S100A4/TAMRA-MyoIIA peptide fluorescence polarization;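 active = mean inhibition of at least 70% across replicates, with every replicate also reaching that level; inconclusive = mean inhibition reaches 70% but some replicates fall short; inactive = mean inhibition below 70%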
Target sequence (P26447 whole entry, looked up): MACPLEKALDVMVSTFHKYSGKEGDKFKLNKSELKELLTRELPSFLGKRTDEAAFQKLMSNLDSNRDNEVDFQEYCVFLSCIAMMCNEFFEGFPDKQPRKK
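System – human S100A4 monomer protein, biochemical binding assay · Buffer or medium – Calcium-containing HEPES buffer, pH 7.2 · Timing – 5 min between mix addition and reading · Also added – TAMRA-labelled myosin IIA heavy-chain peptide probe, 5 nM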
Ecoli rRNA inh = inhibitors of bacterial rRNA selective over humanized ribosomes. GFP signal change (wild-type ribosome), % (no concentration beside the values). E. coli WT GFP vs humanized-ribosome RFP mutants, fluorescence, 24 h; hits give low values; DMSO median 0, no signal -100. actives 1.6% (n = 350,000);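 active = significant combined selectivity score with lowered wild-type GFP, culture density cut under 30%, mutant RFP and density less affected; inactive = any of these conditions unmet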
MLL AF4-AF9 inh = blocks AF4 peptide binding to human AF9; AlphaScreen, biotin-AF4 peptide binding to FLAG-AF9; inhibition, % at 10 µM; actives 0.47% (n = 350,000);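 active = every replicate reaching a set inhibition limit, whatever the replicate mean, cut at about 25% in these data; inconclusive = mean inhibition reaches that limit but some replicates miss it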;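 also: 0% = plate neutral control median and 100% = total signal loss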
Starred values were filed as active, the others as inactive; u = inconclusive; x = no result shown. Only some compounds are listed: those with a hit (about 3.2% of all), similar ones and a draw of the others.

SMILES	DENV2 CPE	Cneo AK release	PfHsp90 set2	S100A4 inh HTS	Ecoli rRNA inh	MLL AF4-AF9 inh
CN(C)C(=O)c1ccc(-c2ccc3c(c2)[C@@H]2[C@@H](CCN2C(=O)C2CCCC2)[C@@H](CO)N3C)cc1	65.0*	x	x	-3.9	-2.3	3.7
Cc1c(C(=O)N2CCCC2)oc2ccc(Br)cc12	53.2*	0.3	10.8	-31.1	-30.1*	-4.2
O=C(C[C@@H]1CC[C@@H]2[C@H](COC[C@H](O)CN2Cc2cc(F)cc(F)c2)O1)NCc1cccc(F)c1	21.8*	-0.5	x	10.0	0.7	-2.3
CCOc1cc(/C=C2\N=C(C)OC2=O)cc(Br)c1OCCc1ccccc1	-6.9	-1.5	16.1	-7.1	-23.5*	12.3
O=C(Nc1cccc(N2C(=O)C=CC2=O)c1)c1cccs1	9.5	-2.1	-123.3	-6.0	8.8	8.5
O=C(NCCc1ccc(Cl)cc1Cl)c1ccc2nc[nH]c2c1	-1.7	-0.5	-0.8	-4.5	-8.1	-7.7
C/C=C/c1cnc2c(c1)C(=O)N([C@@H](C)CO)C[C@H](C)[C@H](CN(C)C(=O)Nc1ccc(C(F)(F)F)cc1)O2	7.3	51.9	x	0.7	-4.8	1.0
O=C(N[C@@H]1CC[C@H](CCNS(=O)(=O)c2ccc(Cl)cc2)O[C@@H]1CO)c1cccc(F)c1	-4.2	-2.8	x	5.6	-0.6	-0.4
COc1cccc(-c2cc(C(=O)N3CCc4ccccc4C3)no2)c1	x	1.4	-7.5	x	x	x
O=C(C(=O)N1CCC(CNS(=O)(=O)c2ccccc2)CC1)c1cc2ccccc2o1	2.0	x	x	0.9	-13.4*	2.7
CCC(C)C(CO)NCCCn1cnc(C(=O)Nc2ccc(C)c(C)c2)n1 (stereo not drawn)	59.4*	4.8	10.1	-10.5	4.2	1.5
COc1cccc(C2c3cc4c(cc3OC(N3CCCC3)C2C)OCO4)c1O (stereo not drawn)	-1.1	x	12.8	-1.3	-19.5*	10.8
COc1ccc(NC(=O)Nc2ccc3c(c2)C(=O)N([C@@H](C)CO)C[C@H](C)[C@@H](CN(C)S(=O)(=O)c2ccccc2)OCCCC[C@H](C)O3)cc1	-5.5	-9.8	x	19.5	-1.2	-1.1
Cc1ccc(OCC(=O)Nc2ccccc2N2CCCC2)c(C)c1	-3.4	x	-21.7	9.6	-27.1*	8.0
CC1CCN(S(=O)(=O)c2cnc(Cl)c(Br)c2)CC1	u	x	22.1	-0.3	11.1	27.0*
Cc1ccc(CCSc2ccc(C(C)C)cc2)cn1	1.3	-1.4	-41.7	6.4	-19.0	-1.2
C[C@@H]1CC[C@@]23COC(=O)C2=CCC[C@@H]3[C@@]1(C)CC/C(=C/CO)CO	18.3	-1.0	-11.0	-3.1	-14.5	-1.5
CCCc1nc2ccccc2n1Cc1ccccc1OC	0.2	7.0	x	5.5	-45.5*	0.8
CN1c2ccc(-c3ccccc3)cc2[C@@H]2[C@@H](CCN2C(=O)c2ccc(F)cc2)[C@@H]1CO	7.9	-13.4	x	16.0	-16.2	3.1
COc1cc(C(=S)N2CCCCC2)ccc1OCC(=O)Nc1ccc(F)cc1	98.1*	13.3	18.9	-19.7	-5.9	6.1
O=S(=O)(c1ccccc1)N1CC[C@@H]2[C@H](CO)Nc3ccc(-c4ccccc4F)cc3[C@@H]21	x	6.4	x	x	0.5	x
CN(C)CCNc1ccc(CO)c2oc3ccc(O)cc3c(=O)c12	-0.3	x	-11.0	13.4	-9.6	9.4
O=S(=O)(c1cccc2cccnc12)N1CCN(Cc2ccc(OCCO)cc2)CC1	41.2*	6.6	x	-8.6	x	0.6
O=C(/C=C/c1ccccc1)Nc1nc(-c2ccncc2)cs1	2.3	-3.7	-5.4	-4.8	13.2	1.0
Cc1ccc(Nc2c(-c3ccccn3)nc3cc(C)ccn23)cc1	-6.9	5.3	4.5	-11.0	-58.5	37.0*
O=C(C[C@@H]1CC[C@@H]2[C@H](COC[C@@H](O)CN2CC2CCOCC2)O1)NCc1ccc(Cl)cc1	-1.5	0.1	x	-2.6	2.8	-1.8

Screens from PubChem BioAssay.
